Most compounds without a hit are left out; they make up all but 3.7% or so of the library.
Kir21 inh – inhibitors of mouse Kir2.1 inward-rectifier potassium channel | HEK293-Kir2.1, FluxOR thallium flux fluorescence; active compounds read low | B-score at 10 µM | 310,000 tested, 0.85% active | AID 1672, 2009 | Inward rectifier potassium channel 2 (Mus musculus), P35561;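 active = fluorescence ratio B-score at or below minus 3 SD of library scores, with starting-brightness B-score within 2 SD, cut at about -4.2 in these data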;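 also: channel flux triggered by added potassium and thallium sulfate stimulus; B-score of peak minus minimum fluorescence over baseline after thallium stimulus; more negative B-score means stronger Kir2.1 block with less thallium influx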
hERG protect – hERG rescue from dofetilide block, primary screen, cell-based, CHO-hERG, FluxOR thallium flux, dofetilide IC70; dofetilide IC70 present; Voltage-gated inwardly rectifying potassium channel KCNH2 (Homo sapiens), Q12809; activation (rescue from dofetilide block), less the hit threshold, % at 10 µM; 310,000 tested, 0.51% active;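 active = activation above the mean of controls blocked by dofetilide plus 5 SD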;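 also: thallium influx through hERG after potassium depolarization seen as dye fluorescence rise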
KCNQ1 inh – inhibitors of human KCNQ1 channel, primary screen, cell-based, thallium flux, high-throughput; Potassium voltage-gated channel subfamily KQT member 1 (Homo sapiens), P51787; B-score at 10 µM; CHO-K1 KCNQ1, FluxOR thallium flux fluorescence; active compounds read high; 310,000 tested, 1.3% active; AID 2642, 2010;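 active = compounds whose thallium flux B-score, printed positive for inhibition, exceeds three library SD while starting fluorescence stays within three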;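 also: channel opened by potassium depolarization with thallium stimulus after 20 min compound exposure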
KCNK3 block – human KCNK3 channel inhibitors, primary screen, CHO cells, FluxOR thallium flux, B-score; AID 602410, 2012; B-score at 10 µM; 340,000 tested, 0.84% active; FluxOR fluorescence; active compounds read low;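 active = B-score under library mean minus 4 SD, starting fluorescence ratio at most library mean plus 5 SD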;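 also: more negative B-score means stronger inhibition of thallium flux through KCNK3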
Target sequence (O14649 whole entry, looked up): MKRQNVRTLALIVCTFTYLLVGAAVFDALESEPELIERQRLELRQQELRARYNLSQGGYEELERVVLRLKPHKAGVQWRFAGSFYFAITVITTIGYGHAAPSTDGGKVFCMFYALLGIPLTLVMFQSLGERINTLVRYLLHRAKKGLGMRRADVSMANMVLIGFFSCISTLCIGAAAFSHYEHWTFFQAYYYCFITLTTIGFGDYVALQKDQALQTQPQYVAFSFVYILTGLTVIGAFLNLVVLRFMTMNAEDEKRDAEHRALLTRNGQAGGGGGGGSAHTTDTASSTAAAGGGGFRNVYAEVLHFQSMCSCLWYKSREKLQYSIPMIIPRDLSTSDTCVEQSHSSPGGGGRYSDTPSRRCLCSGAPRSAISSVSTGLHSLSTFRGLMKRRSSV
KCNQ1 act – potentiators or activators of KCNQ1 channel, primary screen, cell-based, thallium flux, high-throughput; Potassium voltage-gated channel subfamily KQT member 1 (Homo sapiens), P51787; CHO-K1 KCNQ1, thallium flux FluxOR fluorescence; active compounds read high; B-score at 10 µM; 310,000 tested, 0.35% active;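 active = fluorescence ratio B-score, a plate-corrected score, at least three library SD, with initial intensity B-score within 5 SD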
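System: CHO-K1 cells stably expressing KCNQ1 / Medium: assay buffer for compound exposure, DMSO matched across wells / Reagent: thallium- and potassium-containing depolarizing buffer / Compound: one concentration, matched DMSO / Incubation: 20 min compound pretreatment at room temperature / Measured by: kinetic FluxOR fluorescence, 10 s baseline plus 110 s post-stimulus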
KCNK9 block – KCNK9 potassium channel inhibitors, primary screen, HEK293 cells, thallium flux; Potassium channel subfamily K member 9 (Homo sapiens), Q9NPC2; FluxOR thallium flux fluorescence; active compounds read low; B-score at 10 µM; 310,000 tested, 1.2% active; AID 488922, 2010;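 active = ratio B-score over 3 SD below the library mean, with starting fluorescence within 5 SD of its mean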;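 also: negative B-score means less thallium flux so channel inhibition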
* marks the source's active call; other numbers are inactive results; i = inactive; / = no result shown.

SMILES	Kir21 inh	hERG protect	KCNQ1 inh	KCNK3 block	KCNQ1 act	KCNK9 block
CC1CCCN(C(=O)c2ccc(OC3CCN(CCc4ccccc4)CC3)cc2)C1 (stereo unspecified)	-4.5*	-7	i	i	i	i
CCN1/C(=C/C(C)=C/c2sc3ccccc3[n+]2CC)Sc2ccccc21	1.8	-26	i	-15*	i	i
Cc1cccc(N2CCN(C(=O)c3ccc4ccccc4c3)CC2C)c1 (stereo unspecified)	/	/	/	i	/	/
O=C(/C=C/c1ccc(Cl)cc1)OCC(=O)c1ccc[nH]1	/	/	/	i	/	/
O=C(CNC(=O)c1cc(S(=O)(=O)N2CCCCC2)ccc1N1CCOCC1)Nc1ccc(F)c(F)c1	-0.2	-20	i	i	i	i
CCn1cnc2c1c(=O)n(CC(=O)N1CCc3ccccc31)c(=O)n2Cc1ccccc1	0.69	-13	i	i	i	i
Cc1csc(NC(=O)C2C3C=CC(C3)C2C(=O)O)n1 (stereo unspecified)	-2.8	5.4*	i	i	i	i
Cc1c(C(Nc2ccccn2)c2ccc(Cl)cc2)c(=O)n(-c2ccccc2)n1C (stereo unspecified)	0.18	-17	i	i	i	-6.6*
CCc1ccc(N(CC(=O)NCCc2ccccc2)C(=O)CCC(=O)Nc2ccccn2)cc1	1.9	-2	i	i	i	i
COc1ccc2c(c1OC)C(=O)OC2N1C(=O)CC[C@H]1C(=O)Nc1ccc2c(c1)OCO2 (stereo partly specified)	-0.68	-10	i	i	i	i
COc1cc(/C=C(/C(=O)c2cccs2)c2nc3ccccc3[nH]2)ccc1O	-4.4*	-19	i	i	i	i
Cc1ccc(-n2cccc2C(=S)N=P(N(C)C)(N(C)C)N(C)C)cc1	-12*	-11	i	i	i	-7.6*
Cc1cc(NS(=O)(=O)c2ccc(Nc3nc(-c4sc(NC(=O)c5ccccc5)nc4C)cs3)cc2)no1	-4.3*	-16	7*	/	i	i
CCN1/C(=C/c2ccc3ccccc3[n+]2CCCS(=O)(=O)[O-])C=Cc2cc(C)ccc21	-0.06	-6	i	i	i	i
Cc1c(O)ccc(/C(Cc2ccc3ccccc3n2)=N\N)c1O	0.36	-8	i	i	i	-7.9*
COc1ccc(CNC2CC(C)N(C)CC2C)cc1OC (stereo unspecified)	-0.99	-2	i	i	i	i
CCCCC(CC)CNS(=O)(=O)c1ccc2c(c1)CCN2C(=O)CCC(=O)O (stereo unspecified)	-8*	-12	i	i	i	i
C(=NOCc1ccccc1)c1cccnc1	/	/	/	i	/	/
S=c1nc(-c2ccccc2)[nH]n1-c1ccccc1	0.92	15*	i	i	74*	i
CC(NCc1ccc(-c2ccccc2)cc1)C(O)c1ccccc1 (stereo unspecified)	-14*	-17	i	i	i	i
CCCCCCCCCS(=O)(=O)N/N=C/c1cccc([N+](=O)[O-])c1	0.88	-10	8*	i	i	i
Cc1ccc(S(=O)(=O)Nc2ccccc2-c2ccccc2NS(=O)(=O)c2ccc(C)cc2)cc1	0.06	-10	7*	i	i	i
O=C(NC(=S)Nc1cccc2c(O)cccc12)c1ccco1	0.42	0	i	i	i	i
Cc1ccc(N2C(=O)CC(Cc3cc(C)cc(C)c3)C2=O)cc1 (stereo unspecified)	1.1	-12	i	i	i	i
Cc1ccc(NC(=O)CSc2nc(N)cc(=O)[nH]2)cc1S(=O)(=O)N1CCCCC1	/	/	/	i	/	/
SMILES	Kir21 inh	hERG protect	KCNQ1 inh	KCNK3 block	KCNQ1 act	KCNK9 block
Cc1ccc(C2SCCN2C(=O)c2ccc([N+](=O)[O-])cc2)cc1 (stereo unspecified)	-6.5*	-11	i	i	i	i
CCn1c(C(=O)N2CCCC(C(=O)NCCc3ccc(C)cc3)C2)cc2sccc21 (stereo unspecified)	/	/	/	i	/	/
O=C(Nc1ccccn1)c1ccc(Cl)c(S(=O)(=O)N2CCCC2)c1	0.44	-16	i	i	i	i
CC(NCC(O)COCc1ccc(Cl)cc1)c1ccccc1 (stereo unspecified)	-8.5*	-10	i	i	i	i
COc1cc(NC(=O)c2ccccc2F)c(OC)cc1NC(=O)CN1CCOCC1	-1.3	4.7*	i	i	i	i
Cc1ccccc1Cn1nc(C)c(NC(=O)c2noc3c2CC(C(C)(C)C)CC3)c1C (stereo unspecified)	0.74	-4	i	i	i	i
CC1CCCN(C(=O)C2CCCN(S(=O)(=O)c3cccc4nsnc34)C2)C1 (stereo unspecified)	-0.31	-7	i	i	i	i
O=C(Oc1ccccc1)c1cccnc1Oc1ccccc1	1.7	-9	i	i	i	i
O=C(c1cc2ccccc2o1)N1CCN(c2ccccn2)CC1	0.07	-9	i	i	i	i
Cc1ccc(NC(=O)CSC(N)=O)cc1Cl	-3.3	-5	i	i	i	-13*
Cc1c(C#N)c(N)c(C(=O)c2ccccc2)n1Cc1ccccc1	-5.2*	-6	i	i	i	i
C/C(=N\N=C(c1ccccc1)c1ccccc1)c1cccs1	0.01	-12	6*	i	i	i
COc1ccc(C(=O)CC(=O)c2ccccc2)cc1	-0.27	-8	i	i	i	i
Nc1c(-c2ccccc2Cl)cnn1-c1cccc([N+](=O)[O-])c1	1.1	-12	i	i	i	-7.6*
O=C1N(c2ccccc2)C(c2ccc(Cl)cc2)N2CCCN12 (stereo unspecified)	-0.01	-9	i	i	i	i
CCc1ccc(OCC(=O)NC(=S)Nc2ccc(C(C)=O)cc2)c(Br)c1	2	4.9*	i	i	i	i
CC(C)(C)OC(=O)CC1(C#N)c2ccccc2C(Br)=CN1C(=O)c1ccccc1 (stereo unspecified)	-0.03	-9	i	i	i	-7.4*
CN(c1ccc(OCC(=O)OCC(=O)Nc2ccc(F)cc2)cc1)S(=O)(=O)c1ccc(Cl)cc1	-0.06	-3	i	i	i	i

Screening data (PubChem BioAssay)
